Results: ChEMBL document CHEMBL3774372, “Design, physico-chemical properties and biological evaluation of some new N-[(phenoxy)alkyl]- and N-{2-[2-(phenoxy)ethoxy]ethyl}aminoalkanols as anticonvulsant agents” (Bioorg Med Chem, 2016)
Active and inactive are the calls of the source. The calls are words filed in the database; no cut-off is given here.

What was measured:
[1] = target: D(3) dopamine receptor (Homo sapiens) (UniProt P35462); assay: Displacement of [3H]methylspiperone from human recombinant Dopamine D3 receptor expressed in CHO cells at 10^-5 M; format: cell-based
How it was run: (§1)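 Radioligand displacement screen with the test agent at a single 10^-5 M concentration; receptor source and radioligand per target as tabulated (recombinant human cell lines or rat cerebral cortex/urinary bladder).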

[2] = target: Histamine H2 receptor (Homo sapiens) (UniProt P25021); assay: Displacement of [125I]APT from human recombinant histamine H2 receptor expressed in CHO cells at 10^-5 M; format: cell-based
How it was run: (§2)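 Radioligand binding screen run at a single test concentration of 10^-5 M. Each target used its stated receptor source (human recombinant CHO or HEK-293 cells, endogenous cell lines, or rat tissue membranes) with the listed radioligand.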

Mus musculus [3] = assay: Anticonvulsant activity in mouse assessed as protection against maximal electric shock-induced seizures at 30 mg/kg, ip measured after 0.5 hrs; format: functional, organism-based
How it was run: (§3)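 Mice dosed ip with suspension in 0.5% methylcellulose; maximal electroshock applied at the listed time after dosing. Protection = abolition of hindlimb tonic extension component of seizure; reported as animals protected/animals tested.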

[4] = target: Adenosine receptor A2a (Homo sapiens) (UniProt P29274); assay: Displacement of [3H]CGS 21680 from human recombinant adenosine A2a receptor expressed in HEK293 cells at 10^-5 M; format: cell-based; how it was run: as §2
[5] = target: Sodium-dependent noradrenaline transporter (Homo sapiens) (UniProt P23975); assay: Displacement of [3H]nisoxentine from human recombinant norepinephrine transporter expressed in CHO cells at 10^-5 M; format: cell-based; how it was run: as §1
[6] = target: Mu-type opioid receptor (Homo sapiens) (UniProt P35372); assay: Displacement of [3H]DAMGO from human recombinant Mu-type opioid receptor expressed in CHO cells at 10^-5 M; format: cell-based; how it was run: as §2
[7] = target: Histamine H1 receptor (Homo sapiens) (UniProt P35367); assay: Displacement of [3H]pyrilamine from human recombinant histamine H1 receptor expressed in HEK293 cells at 10^-5 M; format: cell-based; how it was run: as §1
[8] = target: Galanin receptor type 1 (Homo sapiens) (UniProt P47211); assay: Displacement of [125I]galanin from human recombinant GAL1 receptor expressed in HEK293 cells at 10^-5 M; format: cell-based; how it was run: as §2
[9] = target: Substance-K receptor (Homo sapiens) (UniProt P21452); assay: Displacement of [125I]NKA from human recombinant NK2 receptor expressed in CHO cells at 10^-5 M; format: cell-based; how it was run: as §2
[10] = target: Type-2 angiotensin II receptor (Homo sapiens) (UniProt P50052); assay: Displacement of [125I]CGP42112A from human recombinant AT2 receptor expressed in HEK293 cells at 10^-5 M; format: cell-based; how it was run: as §2
[11] = target: Prostaglandin E2 receptor EP2 subtype (Homo sapiens) (UniProt P43116); assay: Displacement of [3H]PGE2 from human recombinant prostanoid EP2 receptor expressed in HEK293 cells at 10^-5 M; format: cell-based; how it was run: as §2
[12] = target: 5-hydroxytryptamine receptor 5A (Homo sapiens) (UniProt P47898); assay: Displacement of [3H]LSD from human recombinant 5-HT5A receptor expressed in HEK293 cells at 10^-5 M; format: cell-based; how it was run: as §2
[13] = target: 5-hydroxytryptamine receptor 3A (Homo sapiens) (UniProt P46098); assay: Displacement of [3H]BRL43694 from human recombinant 5-HT3 receptor expressed in CHO cells at 10^-5 M; format: cell-based; how it was run: as §2
Rattus norvegicus [14] = assay: Anticonvulsant activity in pilocarpine-induced status epilepticus Sprague-Dawley rat model at 30 mg/kg, ip after 2 hrs during post stage 3 seizure; format: functional, organism-based
How it was run: (§4)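 Rats given pilocarpine 50 mg/kg ip and observed to first convulsive seizure (Racine stage 3–5, time zero); test drug then given ip in 0.5% methylcellulose. Efficacy = halting further stage 3–5 convulsive seizures; scored protected/tested, time after first stage 3 seizure.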

Rattus norvegicus [15] = species on record: Rattus norvegicus; assay: Displacement of [35S]dATPalpha S from rat cerebral cortex P2Y receptor at 10^-5 M; format: tissue-based; how it was run: as §2
[16] = target: Melanocortin receptor 4 (Homo sapiens) (UniProt P32245); assay: Displacement of [125I]NDP-alpha-MSH from human recombinant MC4 receptor expressed in CHO cells at 10^-5 M; format: cell-based; how it was run: as §2
[17] = target: D(1B) dopamine receptor (Homo sapiens) (UniProt P21918); assay: Displacement of [3H]SCH23390 from human recombinant Dopamine D5 receptor expressed in GH4 cells at 10^-5 M; format: cell-based; how it was run: as §1
[18] = target: 5-hydroxytryptamine receptor 2A (Homo sapiens) (UniProt P28223); assay: Displacement of [3H]ketanserin from human recombinant 5-HT2A receptor expressed in HEK293 cells at 10^-5 M; format: cell-based; how it was run: as §1
Rattus norvegicus [19] = assay: Anticonvulsant activity in pilocarpine-induced status epilepticus Sprague-Dawley rat model at 30 mg/kg, ip after 1 hr during post stage 3 seizure; format: functional, organism-based; how it was run: as §4
[20] = target: Vasopressin V1a receptor (Homo sapiens) (UniProt P37288); assay: Displacement of [3H]AVP from human recombinant arginine vasopressin receptor 1a expressed in CHO cells at 10^-5 M; format: cell-based; how it was run: as §2
Rattus norvegicus [21] = species on record: Rattus norvegicus; assay: Displacement of [125I][Tyr4]bombesin from rat cerebral cortex Bombesin receptor at 10^-5 M; format: tissue-based; how it was run: as §2
[22] = target: B2 bradykinin receptor (Homo sapiens) (UniProt P30411); assay: Displacement of [3H]bradykinin from human recombinant B2 bradykinin receptor at 10^-5 M; how it was run: as §1
Rattus norvegicus [23] = species on record: Rattus norvegicus; assay: Displacement of [3H]D888 from rat cerebral cortex L-type calcium channel verapamil binding site at 10^-5 M; format: tissue-based; how it was run: as §2
[24] = target: Adrenergic receptor alpha-2 (Rattus norvegicus) (UniProt P22086+P19328+P22909); assay: Displacement of [3H]RX 821002 from rat cerebral cortex Alpha-2 adrenergic receptor at 10^-5 M; format: tissue-based; how it was run: as §2
[25] = target: Glucocorticoid receptor (Homo sapiens) (UniProt P04150); assay: Displacement of [3H]dexamethasone from glucocorticoid receptor in human IM9 cells at 10^-5 M; format: cell-based; details: IM-9; how it was run: as §1
Rattus norvegicus [26] = assay: Anticonvulsant activity in pilocarpine-induced status epilepticus Sprague-Dawley rat model at 30 mg/kg, ip after 0.5 hrs during post stage 3 seizure; format: functional, organism-based; how it was run: as §4
[27] = target: 5-hydroxytryptamine receptor 1B (Rattus norvegicus) (UniProt P28564); assay: Displacement of [125I]CYP from rat cerebral cortex 5-HT1B receptor at 10^-5 M in the presence of isoproternol; format: tissue-based; how it was run: as §2
[28] = target: 5-hydroxytryptamine receptor 2C (Homo sapiens) (UniProt P28335); assay: Displacement of [3H][…] from human recombinant 5-HT2C receptor expressed in HEK293 cells at 10^-5 M; format: cell-based; how it was run: as §1
[29] = target: Substance-P receptor (Homo sapiens) (UniProt P25103); assay: Displacement of [125I]BH-SP from NK1 receptor in human U373MG cells at 10^-5 M; format: cell-based; details: U-373MG ATCC; how it was run: as §2
[30] = target: Cannabinoid receptor 1 (Homo sapiens) (UniProt P21554); assay: Displacement of [3H]CP 55940 from human recombinant CB1 receptor expressed in CHO cells at 10^-5 M; format: cell-based; how it was run: as §2
[31] = target: D(4) dopamine receptor (Homo sapiens) (UniProt P21917); assay: Displacement of [3H]methylspiperone from human recombinant Dopamine D4.4 receptor expressed in CHO cells at 10^-5 M; format: cell-based; how it was run: as §1
Mus musculus [32] = assay: Anticonvulsant activity in mouse assessed as protection against maximal electric shock-induced seizures at 30 mg/kg, ip measured after 4 hrs; format: functional, organism-based; how it was run: as §3
[33] = target: Nociceptin receptor (Homo sapiens) (UniProt P41146); assay: Displacement of [3H]nociceptin from human recombinant Nociceptin receptor expressed in HEK293 cells at 10^-5 M; format: cell-based; how it was run: as §1
Nociceptin receptor (Homo sapiens), sequence (P41146 whole entry): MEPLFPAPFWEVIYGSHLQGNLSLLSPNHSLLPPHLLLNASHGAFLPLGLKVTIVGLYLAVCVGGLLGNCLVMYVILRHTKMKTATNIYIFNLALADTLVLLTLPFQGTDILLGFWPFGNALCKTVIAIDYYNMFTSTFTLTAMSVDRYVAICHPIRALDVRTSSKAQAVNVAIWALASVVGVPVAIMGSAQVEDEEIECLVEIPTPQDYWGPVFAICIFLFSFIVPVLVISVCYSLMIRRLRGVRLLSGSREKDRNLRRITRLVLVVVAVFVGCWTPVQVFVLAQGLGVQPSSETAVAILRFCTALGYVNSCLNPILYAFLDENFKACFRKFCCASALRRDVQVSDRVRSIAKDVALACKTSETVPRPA

D(4) dopamine receptor (Homo sapiens), sequence (P21917 whole entry): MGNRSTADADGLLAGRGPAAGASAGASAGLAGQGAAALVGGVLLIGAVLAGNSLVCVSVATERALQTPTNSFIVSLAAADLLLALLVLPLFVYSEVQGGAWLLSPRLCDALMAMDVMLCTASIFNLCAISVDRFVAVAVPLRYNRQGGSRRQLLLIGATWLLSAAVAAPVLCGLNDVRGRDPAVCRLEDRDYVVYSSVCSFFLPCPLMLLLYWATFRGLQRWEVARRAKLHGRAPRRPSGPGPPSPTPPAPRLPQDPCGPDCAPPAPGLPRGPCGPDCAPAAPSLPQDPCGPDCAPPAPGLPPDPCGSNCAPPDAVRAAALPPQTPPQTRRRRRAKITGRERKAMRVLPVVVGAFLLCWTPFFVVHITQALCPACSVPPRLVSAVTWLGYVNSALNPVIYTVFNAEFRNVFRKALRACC
Substance-K receptor (Homo sapiens), sequence (P21452 whole entry): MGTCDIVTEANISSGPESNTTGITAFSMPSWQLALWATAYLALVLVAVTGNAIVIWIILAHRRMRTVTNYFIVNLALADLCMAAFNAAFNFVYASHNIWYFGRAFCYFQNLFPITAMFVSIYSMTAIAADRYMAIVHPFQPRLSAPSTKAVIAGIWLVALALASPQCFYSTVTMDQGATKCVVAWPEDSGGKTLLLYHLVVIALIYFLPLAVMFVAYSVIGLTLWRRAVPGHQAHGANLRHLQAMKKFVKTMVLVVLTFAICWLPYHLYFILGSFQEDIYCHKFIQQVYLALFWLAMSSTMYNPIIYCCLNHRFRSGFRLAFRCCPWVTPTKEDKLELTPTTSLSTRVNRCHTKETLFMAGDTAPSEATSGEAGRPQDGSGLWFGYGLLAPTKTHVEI
Cannabinoid receptor 1 (Homo sapiens), sequence (P21554 whole entry): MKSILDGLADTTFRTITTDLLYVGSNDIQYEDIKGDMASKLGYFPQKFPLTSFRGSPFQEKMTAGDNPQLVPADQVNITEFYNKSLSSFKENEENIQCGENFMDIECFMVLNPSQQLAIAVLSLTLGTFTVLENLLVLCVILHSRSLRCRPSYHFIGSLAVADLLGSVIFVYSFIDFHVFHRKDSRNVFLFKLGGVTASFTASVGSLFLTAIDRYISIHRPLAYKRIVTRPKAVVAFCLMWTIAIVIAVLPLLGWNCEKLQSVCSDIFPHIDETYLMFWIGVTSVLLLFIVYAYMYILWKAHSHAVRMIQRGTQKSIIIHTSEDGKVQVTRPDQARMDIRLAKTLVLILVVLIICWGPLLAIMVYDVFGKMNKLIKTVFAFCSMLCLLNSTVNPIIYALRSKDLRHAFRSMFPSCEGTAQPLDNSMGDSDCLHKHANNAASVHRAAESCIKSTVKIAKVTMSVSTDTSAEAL
Substance-P receptor (Homo sapiens), sequence (P25103 whole entry): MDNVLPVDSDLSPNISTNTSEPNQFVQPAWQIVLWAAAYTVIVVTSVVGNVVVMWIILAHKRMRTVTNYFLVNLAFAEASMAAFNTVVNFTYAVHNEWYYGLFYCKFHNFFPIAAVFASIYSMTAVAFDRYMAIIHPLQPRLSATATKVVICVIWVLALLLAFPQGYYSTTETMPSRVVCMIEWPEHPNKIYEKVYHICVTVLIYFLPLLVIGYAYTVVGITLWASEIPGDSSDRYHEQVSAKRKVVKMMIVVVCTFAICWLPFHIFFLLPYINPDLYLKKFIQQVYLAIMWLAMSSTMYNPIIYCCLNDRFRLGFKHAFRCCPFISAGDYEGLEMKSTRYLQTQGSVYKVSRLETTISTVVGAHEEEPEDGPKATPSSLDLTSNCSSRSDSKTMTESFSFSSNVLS
Melanocortin receptor 4 (Homo sapiens), sequence (P32245 whole entry): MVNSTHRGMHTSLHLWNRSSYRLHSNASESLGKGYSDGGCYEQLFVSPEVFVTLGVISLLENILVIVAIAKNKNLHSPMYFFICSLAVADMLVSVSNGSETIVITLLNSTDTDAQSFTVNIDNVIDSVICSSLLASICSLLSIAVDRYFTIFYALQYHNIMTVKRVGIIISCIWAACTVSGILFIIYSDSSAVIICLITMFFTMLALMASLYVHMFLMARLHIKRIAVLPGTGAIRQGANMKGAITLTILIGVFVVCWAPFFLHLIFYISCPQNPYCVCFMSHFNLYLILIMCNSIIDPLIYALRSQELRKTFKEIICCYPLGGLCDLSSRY
Type-2 angiotensin II receptor (Homo sapiens), sequence (P50052 whole entry): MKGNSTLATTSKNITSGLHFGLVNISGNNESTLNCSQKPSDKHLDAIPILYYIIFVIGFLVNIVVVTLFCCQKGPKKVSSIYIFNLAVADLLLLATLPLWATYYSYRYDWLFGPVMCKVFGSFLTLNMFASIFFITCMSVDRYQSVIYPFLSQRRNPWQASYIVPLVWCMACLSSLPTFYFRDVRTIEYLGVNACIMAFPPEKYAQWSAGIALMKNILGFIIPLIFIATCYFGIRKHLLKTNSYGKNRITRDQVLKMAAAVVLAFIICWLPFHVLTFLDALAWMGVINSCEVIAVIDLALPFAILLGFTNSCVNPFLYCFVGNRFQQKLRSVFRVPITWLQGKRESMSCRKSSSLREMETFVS
5-hydroxytryptamine receptor 3A (Homo sapiens), sequence (P46098 whole entry): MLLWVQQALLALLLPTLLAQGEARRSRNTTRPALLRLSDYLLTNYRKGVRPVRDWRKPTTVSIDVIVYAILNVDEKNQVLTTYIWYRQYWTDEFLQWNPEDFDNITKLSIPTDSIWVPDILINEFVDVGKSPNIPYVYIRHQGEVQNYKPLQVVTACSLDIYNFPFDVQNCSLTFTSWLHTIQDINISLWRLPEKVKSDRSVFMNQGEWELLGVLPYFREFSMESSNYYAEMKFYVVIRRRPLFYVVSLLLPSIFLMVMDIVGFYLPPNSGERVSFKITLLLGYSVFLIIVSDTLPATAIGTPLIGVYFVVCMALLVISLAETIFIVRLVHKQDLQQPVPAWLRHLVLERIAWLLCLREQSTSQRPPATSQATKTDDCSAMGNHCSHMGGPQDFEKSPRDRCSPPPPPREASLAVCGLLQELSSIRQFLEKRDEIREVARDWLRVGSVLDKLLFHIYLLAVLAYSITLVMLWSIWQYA
B2 bradykinin receptor (Homo sapiens), sequence (P30411 whole entry): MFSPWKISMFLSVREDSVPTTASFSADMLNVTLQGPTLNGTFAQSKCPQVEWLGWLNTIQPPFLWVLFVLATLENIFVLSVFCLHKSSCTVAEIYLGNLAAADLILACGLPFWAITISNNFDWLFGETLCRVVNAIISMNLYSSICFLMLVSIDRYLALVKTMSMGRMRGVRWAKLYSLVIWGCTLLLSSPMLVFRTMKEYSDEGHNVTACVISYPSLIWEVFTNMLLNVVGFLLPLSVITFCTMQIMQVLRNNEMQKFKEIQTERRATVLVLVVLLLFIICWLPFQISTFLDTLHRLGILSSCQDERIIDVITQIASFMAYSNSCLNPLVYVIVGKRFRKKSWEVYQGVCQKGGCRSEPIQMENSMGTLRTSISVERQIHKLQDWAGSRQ
5-hydroxytryptamine receptor 1B (Rattus norvegicus), sequence (P28564 whole entry): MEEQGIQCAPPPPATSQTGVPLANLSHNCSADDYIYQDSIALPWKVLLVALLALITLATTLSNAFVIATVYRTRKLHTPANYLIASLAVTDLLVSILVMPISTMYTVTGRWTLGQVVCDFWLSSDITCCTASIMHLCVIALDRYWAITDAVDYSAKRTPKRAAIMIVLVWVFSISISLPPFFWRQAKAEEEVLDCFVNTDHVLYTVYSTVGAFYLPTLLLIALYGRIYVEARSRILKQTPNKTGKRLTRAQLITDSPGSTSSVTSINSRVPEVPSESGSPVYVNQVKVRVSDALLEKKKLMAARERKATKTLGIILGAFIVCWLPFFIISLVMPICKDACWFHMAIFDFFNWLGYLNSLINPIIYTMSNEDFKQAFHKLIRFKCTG
D(3) dopamine receptor (Homo sapiens), sequence (P35462 whole entry): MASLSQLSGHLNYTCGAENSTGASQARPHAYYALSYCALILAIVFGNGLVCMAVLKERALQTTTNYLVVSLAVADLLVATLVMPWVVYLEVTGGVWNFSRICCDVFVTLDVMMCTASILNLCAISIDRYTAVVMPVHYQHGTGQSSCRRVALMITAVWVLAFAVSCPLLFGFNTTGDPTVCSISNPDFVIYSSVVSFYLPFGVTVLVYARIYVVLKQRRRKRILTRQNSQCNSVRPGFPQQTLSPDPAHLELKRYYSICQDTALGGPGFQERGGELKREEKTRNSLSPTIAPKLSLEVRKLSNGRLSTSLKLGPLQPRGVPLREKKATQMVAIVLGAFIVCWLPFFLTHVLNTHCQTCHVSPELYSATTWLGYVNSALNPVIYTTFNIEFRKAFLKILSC
Galanin receptor type 1 (Homo sapiens), sequence (P47211 whole entry): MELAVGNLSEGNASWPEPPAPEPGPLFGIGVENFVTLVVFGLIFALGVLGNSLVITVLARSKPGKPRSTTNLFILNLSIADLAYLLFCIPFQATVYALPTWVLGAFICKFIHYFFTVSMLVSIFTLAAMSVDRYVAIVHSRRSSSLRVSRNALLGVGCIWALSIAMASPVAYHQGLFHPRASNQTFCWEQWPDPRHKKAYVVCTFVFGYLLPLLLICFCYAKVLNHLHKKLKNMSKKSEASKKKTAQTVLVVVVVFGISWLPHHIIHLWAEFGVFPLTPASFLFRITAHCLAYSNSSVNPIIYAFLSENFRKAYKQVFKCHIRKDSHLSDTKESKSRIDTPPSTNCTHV

Q: How did the inhibition [1] turn out when `Cc1cccc(C)c1OCCOCCN[C@@H](C)CO` was run?
A: 57.4%

Q: And the inhibition [2]?
A: 17.1%

Q: What about the Activity (Mus musculus [3]) of the same compound?
A: Active

Q: And the inhibition [4]?
A: -4%

Q: What about the inhibition [5] of the same compound?
A: 34.5%

Q: What about the inhibition [6] of the same compound?
A: 40.2%

Q: And the inhibition [7]?
A: 14.1%

Q: And the inhibition [8]?
A: -0.4%

Q: What about the inhibition [9] of the same compound?
A: 41.2%

Q: What about the inhibition [10] of the same compound?
A: 11.7%

Q: What about the inhibition [11] of the same compound?
A: 11.2%

Q: What about the inhibition [12] of the same compound?
A: 10.7%

Q: And the inhibition [13]?
A: 12.3%

Q: What about the Activity (Rattus norvegicus [14]) of the same compound?
A: inactive

Q: What about the inhibition (Rattus norvegicus [15]) of the same compound?
A: 9.4%

Q: What about the inhibition [16] of the same compound?
A: 9%

Q: What about the inhibition [17] of the same compound?
A: 5.2%

Q: And the inhibition [18]?
A: 32.1%

Q: What about the Activity (Rattus norvegicus [19]) of the same compound?
A: inactive

Q: What about the inhibition [20] of the same compound?
A: -0.8%

Q: What about the inhibition (Rattus norvegicus [21]) of the same compound?
A: -5.4%

Q: What about the inhibition [22] of the same compound?
A: 1.6%

Q: And the inhibition (Rattus norvegicus [23])?
A: 65.9%

Q: What about the inhibition [24] of the same compound?
A: 35.5%

Q: What about the inhibition [25] of the same compound?
A: 8.3%

Q: And the Activity (Rattus norvegicus [26])?
A: inactive

Q: And the inhibition [27]?
A: 16.5%

Q: What about the inhibition [28] of the same compound?
A: 47.4%

Q: And the inhibition [29]?
A: 51.7%

Q: And the inhibition [30]?
A: 11.1%

Q: And the inhibition [31]?
A: 35.8%

Q: What about the Activity (Mus musculus [32]) of the same compound?
A: inactive

Q: What about the inhibition [33] of the same compound?
A: 0.2%

Q: `Cc1cccc(C)c1OCCOCCN[C@H](C)CO` was tested. Which inhibition [1] did it give?
A: 44.1%

Q: And the inhibition [2]?
A: 0.6%

Q: What about the Activity (Mus musculus [3]) of the same compound?
A: Active

Q: What about the inhibition [4] of the same compound?
A: -0.8%

Q: And the inhibition [5]?
A: 52.6%

Q: And the inhibition [6]?
A: 23.6%

Q: And the inhibition [7]?
A: 22.7%

Q: What about the inhibition [8] of the same compound?
A: -0.7%

Q: And the inhibition [9]?
A: 2.2%

Q: What about the inhibition [10] of the same compound?
A: 6.4%

Q: What about the inhibition [11] of the same compound?
A: 3.4%

Q: And the inhibition [12]?
A: 4.2%

Q: And the inhibition [13]?
A: 29.4%

Q: And the Activity (Rattus norvegicus [14])?
A: inactive

Q: And the inhibition (Rattus norvegicus [15])?
A: 9.4%

Q: What about the inhibition [16] of the same compound?
A: 5.3%

Q: What about the inhibition [17] of the same compound?
A: 10.1%

Q: And the inhibition [18]?
A: 22.6%

Q: What about the Activity (Rattus norvegicus [19]) of the same compound?
A: inactive

Q: And the inhibition [20]?
A: -3.2%

Q: What about the inhibition (Rattus norvegicus [21]) of the same compound?
A: -1.4%

Q: What about the inhibition [22] of the same compound?
A: -3.9%

Q: And the inhibition (Rattus norvegicus [23])?
A: 43.6%

Q: And the inhibition [24]?
A: 42.8%

Q: What about the inhibition [25] of the same compound?
A: 31.3%

Q: What about the Activity (Rattus norvegicus [26]) of the same compound?
A: inactive

Q: What about the inhibition [27] of the same compound?
A: -1.8%

Q: What about the inhibition [28] of the same compound?
A: 34.7%

Q: And the inhibition [29]?
A: 17.3%

Q: What about the inhibition [30] of the same compound?
A: 12.6%

Q: And the inhibition [31]?
A: 40.9%

Q: And the Activity (Mus musculus [32])?
A: inactive

Q: And the inhibition [33]?
A: 1.5%
